Source: ChEMBL document CHEMBL5715947 (Blood Cancer J, 2011)
Calls of active or inactive are those of the source. The rule behind the calls is not given here.

Key:
[1] = system: Receptor-type tyrosine-protein kinase FLT3 (Homo sapiens), P36888 [UNDEFINED MUTATION]; test: Inhibition of FLT3-ITD mutant in human MV4-11 cells assessed as reduction in phosphorylated FLT3 protein expression up to 1000 nM incubated for 3 hrs by Western blot analysis; format: cell-based
MV4-11 [2] = test: Down regulation of JAK2 protein expression level in human MV4-11 cells harboring FLT3-ITD mutant at 5 nM after 24 hrs by Western blot analysis; format: functional, cell-based
[3] = system: Receptor-type tyrosine-protein kinase FLT3 (Homo sapiens), P36888 [UNDEFINED MUTATION]; settings: MV4-11, dose 5.0 nM, time 24.0 hrs
MV4-11 [4] = test: Down regulation of JAK2 protein expression level in human MV4-11 cells harboring FLT3-ITD mutant at 18 nM after 24 hrs by Western blot analysis; format: functional, cell-based
[5] = Selectivity ratio of IC50 for antiproliferative activity against human linifanib-resistant MV4-11 cells harboring FLT3-ITD mutant to IC50 for antiproliferative activity against human MV4-11 cells harboring FLT3-ITD mutant; format: functional
Outline: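 Linifanib-resistant MV4-11 (MV4-11-R) and parental MV4-11 (MV4-11-P) cells, 2000–6000 cells/well, dosed on the seeding day in triplicate for 48 h, with final DMSO 0.1%. Viability was read by CellTiter-Glo luminescence. IC50 for each line came from dose-response curves, and the ratio is the resistant-line IC50 divided by the parental IC50.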

MV4-11 [6] = test: Synergistic antiproliferative activity against human MV4-11 cells harboring FLT3-ITD mutant assessed as combination index at ED50 concentration incubated for 48 hrs in presence of JAKi-1 by CellTiter-Glo assay; format: functional
Outline: (§1)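 Two drugs combined at a constant ratio based on each one's individual IC50. […] Cells seeded 2000–6000/well and treated the same day in triplicate for 48 h. Viability read by CellTiter-Glo. Synergy from dose-response data of the combination. Final DMSO 0.1%.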

MV4-11 [7] = test: Synergistic antiproliferative activity against human MV4-11 cells harboring FLT3-ITD mutant assessed as combination index at ED90 concentration incubated for 48 hrs in presence of JAKi-1 by CellTiter-Glo assay; format: functional; outline: as §1
[8] = Toxicity in BALB/c nude mouse xenografted with human MV4-11 cells harboring FLT-3 ITD mutant assessed as change in body weight at 25 to 100 mg/kg, po administered daily for 21 days; format: organism-based; settings: in vivo, 504 h, dose 25-100 mg/kg, time 21 day

Chain of Receptor-type tyrosine-protein kinase FLT3 (Homo sapiens), P36888 [UNDEFINED MUTATION] (P36888 whole entry, looked up, change not shown): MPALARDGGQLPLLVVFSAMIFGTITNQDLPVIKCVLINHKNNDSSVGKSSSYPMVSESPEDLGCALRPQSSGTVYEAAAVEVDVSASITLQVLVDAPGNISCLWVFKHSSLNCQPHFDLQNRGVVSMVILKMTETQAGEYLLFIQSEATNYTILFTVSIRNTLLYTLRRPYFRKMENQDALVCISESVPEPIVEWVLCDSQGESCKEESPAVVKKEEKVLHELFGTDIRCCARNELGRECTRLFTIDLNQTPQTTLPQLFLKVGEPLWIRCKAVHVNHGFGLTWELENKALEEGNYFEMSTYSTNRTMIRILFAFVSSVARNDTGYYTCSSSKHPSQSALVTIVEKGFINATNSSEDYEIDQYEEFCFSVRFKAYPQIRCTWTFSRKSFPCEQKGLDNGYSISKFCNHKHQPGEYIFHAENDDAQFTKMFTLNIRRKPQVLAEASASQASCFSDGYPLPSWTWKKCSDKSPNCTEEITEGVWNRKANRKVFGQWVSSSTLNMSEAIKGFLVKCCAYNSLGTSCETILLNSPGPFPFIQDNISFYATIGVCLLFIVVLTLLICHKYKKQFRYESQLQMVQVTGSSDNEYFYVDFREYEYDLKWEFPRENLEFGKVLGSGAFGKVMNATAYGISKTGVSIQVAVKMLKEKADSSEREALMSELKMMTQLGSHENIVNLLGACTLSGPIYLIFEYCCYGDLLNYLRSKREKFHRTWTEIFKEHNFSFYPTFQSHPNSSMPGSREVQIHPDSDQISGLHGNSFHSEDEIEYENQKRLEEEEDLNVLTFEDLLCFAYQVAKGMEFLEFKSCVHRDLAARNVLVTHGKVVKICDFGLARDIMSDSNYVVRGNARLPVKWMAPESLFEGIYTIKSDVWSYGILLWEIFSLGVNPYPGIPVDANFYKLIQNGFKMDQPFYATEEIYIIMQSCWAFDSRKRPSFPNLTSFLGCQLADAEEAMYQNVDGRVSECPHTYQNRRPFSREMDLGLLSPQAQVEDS

Q: For `CC(C)(C)c1nc2c3ccc(F)cc3c3c(=O)[nH]ccc3c2[nH]1`, which inhibition [1] is on record?
A: inactive

Q: Which results are given for `CCN(CC)CCNC(=O)c1c(C)[nH]c(/C=C2\C(=O)Nc3ccc(F)cc32)c1C`?
A: Activity (MV4-11 [2]): inactive; inhibition [3]: Active

Q: Which Activity (MV4-11 [4]) does the source give for `Cc1cc(Nc2cc(N3CCN(C)CC3)nc(Sc3ccc(NC(=O)C4CC4)cc3)n2)n[nH]1` here?
A: inactive

Q: For `Cc1ccc(F)c(NC(=O)Nc2ccc(-c3cccc4[nH]nc(N)c34)cc2)c1` [LINIFANIB], which Activity (MV4-11 [2]) is on record?
A: inactive

Q: What about the “Ratio IC50” value [5] of the same molecule?
A: 127

Q: And the CI (MV4-11 [6])?
A: 0.73

Q: What about the CI (MV4-11 [7]) of the same molecule?
A: 0.8

Q: And the inhibition [3]?
A: Active

Q: With `C1=C/COCc2cc(ccc2OCCN2CCCC2)Nc2nccc(n2)-c2cccc(c2)COC/1` [PACRITINIB] as the molecule, how does the Activity [8] read?
A: Non-Toxic
